Source: the EternaBench riboswitch data

Test system: MS2 coat protein
Experiment: apparent Kd, MS2 coat protein; higher = weaker binding; RNA-MaP array; FMN 200 µM where present
How it was run: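 Stalled E. coli RNA polymerase produced the designs on Illumina sequencing-chip clusters. SNAP-549-labelled MS2 coat protein was added from 0.7 or 1.5 nM, doubling to 3 µM, without and then with constant ligand, in 100 mM Tris-HCl pH 7.5, 80 mM KCl, 4 mM MgCl2, BSA, DTT, yeast tRNA and Tween-20. The apparent Kd is the median of filtered per-cluster fits of green signal normalised to red-channel RNA signal and control-cluster median Fmax.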

[1] = designed as: ON switch for flavin mononucleotide, no ligand
[2] = ligand present: flavin mononucleotide, designed as: ON switch for flavin mononucleotide
[3] = designed as: OFF switch for flavin mononucleotide, no ligand
[4] = ligand present: flavin mononucleotide, designed as: OFF switch for flavin mononucleotide

Sequence	apparent Kd [1]	apparent Kd [2]	apparent Kd [3]	apparent Kd [4]
GGUGGGUUGCUACCGGCACAUGAGGAUCACCCAUGUUUUGGGAAGGAUAUGGUACCUAUUUGGUACCAGAAGGUCCCGUUGGUG	330 nM	239 nM	–	–
ACAUGAGGAUCACCCAUGUCUUUAUCCGAUUCUUCAUUUACGUAGGAUAUCGUCUAUACUAUCAUCGAGAAGGACGUUCUUUAA	17.6 nM	15.9 nM	–	–
GUGUGCAGAGGAUAUACAUAGGAAUAUAAUAUAAUAUAAUUACAUGAGGAUCACCCAUGUAGAAGGCUGAGUGU	–	–	23.8 nM	26.8 nM
AGCAGCUCGUCAGGAUAUACGUCACUGCGUCAGCAGUGUGGUAAGAUCACAUGAGGAUCACCCAUGUAGAAGGGACGAGCUGAU	–	–	13.7 nM	273 nM
ACCGUCCUCGUCAGGAUAUGUAUUGACUCUCCGAUACAGAAGGGACAUGAGGAUCACCCAUGUCCGGGACCUUA	–	–	18.2 nM	21.7 nM
CAAACAAGUGCGAGCUGACACAUGAGGAUCACCCAUGUAACACAGGAUAUCUGUCAAGGCGUGAAAGAGAAGGGUGGUCGGAAA	226 nM	375 nM	–	–
UGUCGGAGCAGAGGAUAUACAUGAGGAUCACCCAUGUAAUAAAGUGAAGCCUGGAAACAGGCAAUGUAGAAGGCUGCUCCGAUA	–	–	12 nM	88.6 nM
UGUGUGUGGGCAGGAUAUACAUGAAUAUAUAUGAUGUAGUAUGAUGUAACAUGAGGAUCACCCAUGUAGAAGGGCCGGUGUAUG	–	–	122 nM	140 nM
GUACGGGAGGAGAAGGGCUAGGAGGUCCAGCUUAUGUGUGUUGCAACAUGAGGAUCACCCAUGUAGCAGGAUAUCCUCUGUACA	–	–	46.3 nM	332 nM
GGUCCAUCAUGAGGAUAUGGCACCUUAUUGGUGCCAGAAGGCAUGUCUAUUGACAUGAGGAUCACCCAUGUAUUAAUUUGGACC	1040 nM	80.7 nM	–	–
UGAACUAUGUAGAAGGCCCUCAUUAAUAUGAAGGGAGGAUAUACAUGAGGAUCACCCAUGUGAAGAGCAAGAGGGUUUAACAGA	–	–	89.1 nM	479 nM
CGCCGACAUGAGGAUCACCCAUGUCACAUCUGGUCAGGAUAUGGUAUGAUUUGGCUAUUGCCAGAAGGGACCUCAG	48.9 nM	28 nM	–	–
CUAUCGCAAGGAUAUACAUGAGGAUCACCCAUGUGGAAGAAUGGCCCAAAUCUAACAUGUAGAAGGUGCUAAAA	–	–	40.6 nM	64.9 nM
UGUUGUUCAGGAUAUGGUGUGUUAUACAUGAGGAUCACCCAUGUGGGUCCUGGUUUGGCCUCAGAAGGGAAUGUUG	–	–	750 nM	537 nM
GUGGUACAUGAGGAUCACCCAUGUUAGGAUAUCGCGUGAGGUUUUACUUCCGCACACGCGAGAAGGGACGUCUU	–	–	54.9 nM	41.6 nM
CCACGUCACAUGAACAUGAGGAUCACCCAUGUAACUAGACAUGAGGAUAUGGAUCCUAAUUGGAUCCAGAAGGCAUGGACGUGG	168 nM	29.2 nM	–	–
UCAUAUAAACAAGGAUAUCAAUUAUUUACACAUCCUACAUGAGGAUCACCCAUGUUUUAAUAUUUUGAGAAGGUGUAAUGUCGG	24 nM	29.9 nM	–	–
AUAUAUCAUACAGGAUAUACAUGAGGAUCACCCAUGUGUUCUCCAUAAUUGACACCAAUUAUGCUGUAGAAGGGUAUGAUAUAU	–	–	22.3 nM	151 nM
CGCGCGUCGACAGGAUAUACAGAUUGGCUCCGGUACAUGAGGAUCACCCAUGUAGAAGGGUCACGCACGGAUAGUACAUUAUUA	–	–	8.44 nM	28 nM
UCGGCGCGAGGAUAUGCGGUUUGUGCUUUGGGCCCUGGCGUACAUGAGGAUCACCCAUGUAGAAGGCGUGUUGC	–	–	21.3 nM	21.3 nM
UGUCCUUGAGGCUCGGACGUGUCGCCAGAAGGCAAUUUCUGACAUGAGGAUCACCCAUGUCCAAUUGAGGAUAUGGCUGCGAAG	27.2 nM	7.52 nM	–	–
GGCCCGUCUGUUAGGAUAUUGUCGAACUUUAGCGGCGAGAAGGAACAUGAGGAUCACCCAUGUCCCAACUGGGA	–	–	25.5 nM	196 nM
UGUAAAUUAUUAAGUAAUUAGGCGAAGGAUAUAUAACAUGAGGAUCACCCAUGUACUAAAUUGAAGUAGAAGGUUGAGCAUUUC	16.5 nM	14.6 nM	–	–
GUACUGUAGUGAGGAUAUACGAGUACGAUAGUACGGCGAUCCAUAUAUACAUGAGGAUCACCCAUGUAGAAGGCACUUCAGUAC	–	–	8.66 nM	109 nM
AGUAAGAUGCAGAAGGUGUUAGCUAGAGCUACGACAUGAGGAUCACCCAUGUACUAGAAACAGUACAAGGAUAUGCAUCUUACG	16.6 nM	6.47 nM	–	–
UUAUUAAGUGUGAGGAUAUGCUGGUCCUUGGAUCAGCAGAAGGCACAUGAGGAUCACCCAUGUACAUUAUUUUA	–	–	35 nM	247 nM
GGUCCACAUGAGGAUCACCCAUGUCAGGAUAUACACGGCACAAUAAUAAGUGCCACCCGUAGAAGGGACGCUGG	–	–	14.8 nM	37.6 nM
GUAGCUAUCGGAGGAUAUUCAUACCGGAAACGGACAUGAGGAUCACCCAUGUGGCGAAAGUCUUGGGAGAAGGCCGAUAGCUAC	75.5 nM	6.28 nM	–	–

Sequence	apparent Kd [1]	apparent Kd [2]	apparent Kd [3]	apparent Kd [4]
ACAUUUUAUGCAGGAUAUUGACAUAUAUUUAAACAAGAAGGGCAUUACAUGAGGAUCACCCAUGUUAUAAUGGUAUAUAAGUUC	–	–	21.4 nM	19.2 nM
GUAGGAAUCACAGGAUAUGCAUGCGCCGCUUCGAUCUACAUGAGGAUCACCCAUGUGUGGUCCGUGUAGAAGGGUGUUUGCUAC	80.8 nM	34.7 nM	–	–
GUGUAGACAGGAUAUGCUUUGAGCAUAUGAGAGUAUGCUCUACAUGAGGAUCACCCAUGUAGAAGGGUCUACAC	–	–	11.9 nM	12.5 nM
AUAGAAGUCUAGAAGGACCUAGCUGUAUACCAUCAGGUAUAUACGCUAGGUAGGAUAUGGGACAUGAGGAUCACCCAUGUGUUG	48 nM	22.6 nM	–	–
CUGUAUCGGUCAGGAUAUGUGCGUAAACUGUGAACAGAAGGGACCGUACAUGAGGAUCACCCAUGUCCGGGACUCCUUAUGCCU	–	–	18.1 nM	22.2 nM
AAUAAACAUGAGGAUCACCCAUGUGGUGGCCCAUGAGGAUAUCCGUACGCAAUGCGCACAGGAGAAGGCAUAGCCA	33.9 nM	90.8 nM	–	–
GUGCGGUGAGGAUAUACGUAGGUGAAAAUCUGUGUGUUCCUACAUGAGGAUCACCCAUGUAGAAGGCAUGGCAC	–	–	148 nM	45.3 nM
CGCAACUUUUCUCAUGUAAACAUGAGGAUCACCCAUGUAAUGAGAAGGAGGAGGAAGAGAGAAUCCUAGGAUAUCAGAGUUGCG	–	–	7.12 nM	6.01 nM
CAUGUCCUCACAGGAUAUGCUGGACUUUGUCCAGCAGAAGGGUGAUAACAUGAGGAUCACCCAUGUGGACAUGAUAUAUUUAAU	111 nM	568 nM	–	–
CGCUGUCACGCAGGAUAUGCAUUGGAUUACAAUGCAGAAGGGCGAUUACAUGAGGAUCACCCAUGUGUUGACAGUGAAGAAGAG	1240 nM	80.6 nM	–	–
UUAAUAGUAGGAUAUACAUGAGGAUCACCCAUGUAGCAACUACACAAAGGAACCUGAUGUAGAAGGACUCCCAA	–	–	14.4 nM	14.5 nM
GGUGGACAUGAGGAUCACCCAUGUGAGGAUAUCGGCUGGCUAGCGGCGGACGGCUGCUCGAGAAGGCGCAUUGU	–	–	90.6 nM	137 nM
UUUUUCUCAGGAUAUACAUGAGGAUCACCCAUGUAUAUUGAAGAUAAUACAUGGGAAUGUAGAAGGGAGCUCAU	–	–	109 nM	115 nM
UAUAUAUAGUAAGGAUAUGUAUUUCUUUUAUAAACAGAAGGUACUGACAUGAGGAUCACCCAUGUUUUAGUGUGGGCAUGUAGA	–	–	81.2 nM	116 nM
AGUGUCAUCGAGAAGGCCUCAACAUGAGGAUCACCCAUGUUGGAAUAUGGGAGGAUAUCGAUGAUACAGCUACGUUUCGUAGCA	10.2 nM	5.04 nM	–	–
UUAUUAUGUGUAGGAUAUGCAUAUUACUAUUAUGCAGAAGGACAUGAGGAUCACCCAUGUAUAUUAUUAUUAUAUAUUAUAUAU	–	–	14.9 nM	22.4 nM
AGAAACUACGAGAAGGACAUAUGGUUCUUCAGAUACAUGAGGAUCACCCAUGUAGGAUAUCGUAGUUUCAGGAUCGUGAGAUCA	–	–	6.51 nM	9.68 nM
GGAUAGGACAGAGGAUAUACGUGCUAGAGAUACUAGCAAAAUUUCGUCACAUGAGGAUCACCCAUGUAGAAGGCUGUCCUAUCG	–	–	5.02 nM	7.65 nM
UUACGUCCCGUUUACAUGAGGAUCACCCAUGUCGAAAGACAUGAGGAUAUGCUACCUAAUUGGUAGCAGAAGGCAUGGACGUCG	306 nM	312 nM	–	–
CGCUGUCAUGCAGGAUAUGCAUUGGAUUACAAUGCAGAAGGGCGAUUACAUGAGGAUCACCCAUGUGUAGACAGUGAAGAAGAC	167 nM	11.9 nM	–	–
AUGCUAUACGAAGGAUAUGGUUACAUGAGGAUCACCCAUGUUAUGAUUGGGUACAUGAAAAGGUUCCAGAAGGUCGUAUAGCUA	–	–	1210 nM	736 nM
UUUGUUUUGCAAGGAUAUGUUUAAUUUUAGUUUCCUUACACAUGAGGAUCACCCAUGUUAUACUUACAGAAGGUGCGUAAUUUG	–	–	149 nM	136 nM
AUAAGGUUCUUCAAGGUGCUACAUGAGGAUCACCCAUGUGAGAGAAGGGCCCGUGGACUUGGAGGGUAGGAUAUCUCCAUGCGU	–	–	8.32 nM	10.1 nM
GCCUGAUCAACUCUAGGCCCAGACAGAAGGGCACACGGUCUAAGUCACAUGAGGAUCACCCAUGUGCAGGAUAUGUCUCGACUC	–	–	8.03 nM	21.4 nM
GUCAGCUCGUCAGGAUAUACGUCACUGCUUCGGCAGUGUGGUAAGAUCACAUGAGGAUCACCCAUGUAGAAGGGACGAGCUGAA	–	–	11.8 nM	209 nM
AGAAACUACGAGAAGGACAUAUGGUACUUCAGCUACAUGAGGAUCACCCAUGUAGGAUAUCGUAGUUUCAGGAUCGUGAGAUCA	–	–	5.65 nM	6.02 nM
GCUACGCCUGACAUGAGGAUCACCCAUGUUAGAUUGUUAUGUCAGGAUAUUGUCUAGAAACUAGACAAGAAGGGAUGUGUAGCU	728 nM	66.5 nM	–	–
